Compound activity from PubChem.
The list is not random: actives were taken first. Their share in the collection is about 3.3%.
m5-HT2A agonist = agonists of mouse serotonin 5-HT2A receptor (HTR2A); P35363; CHO-K1 mHTR2A beta-arrestin complementation, luminescence; percent of 30 µM serotonin response; activation, % at 7.6 µM; 360,000 compounds, 0.66% hits; AID 624169;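 active means activation above a run cutoff, the mean activation of all tested compounds plus 3 SD, cut at about 14% in these data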;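 further: 0% = plate median of compound wells and 100% = 30 µM serotonin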
CendR NRP1 mod = modulators of CendR peptide binding to human neuropilin-1; 360,000 compounds, 0.85% hits; FAM-RPARPAR peptide binding to NRP-1, fluorescence polarization; O14786; inhibition, % at 25 µM;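 active means inhibition or corrected inhibition above about 18%, plus a signal ratio from 0.5 to 1.5, limit read from the data, passing the limit was not always enough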
Target sequence (O14786 whole entry, looked up): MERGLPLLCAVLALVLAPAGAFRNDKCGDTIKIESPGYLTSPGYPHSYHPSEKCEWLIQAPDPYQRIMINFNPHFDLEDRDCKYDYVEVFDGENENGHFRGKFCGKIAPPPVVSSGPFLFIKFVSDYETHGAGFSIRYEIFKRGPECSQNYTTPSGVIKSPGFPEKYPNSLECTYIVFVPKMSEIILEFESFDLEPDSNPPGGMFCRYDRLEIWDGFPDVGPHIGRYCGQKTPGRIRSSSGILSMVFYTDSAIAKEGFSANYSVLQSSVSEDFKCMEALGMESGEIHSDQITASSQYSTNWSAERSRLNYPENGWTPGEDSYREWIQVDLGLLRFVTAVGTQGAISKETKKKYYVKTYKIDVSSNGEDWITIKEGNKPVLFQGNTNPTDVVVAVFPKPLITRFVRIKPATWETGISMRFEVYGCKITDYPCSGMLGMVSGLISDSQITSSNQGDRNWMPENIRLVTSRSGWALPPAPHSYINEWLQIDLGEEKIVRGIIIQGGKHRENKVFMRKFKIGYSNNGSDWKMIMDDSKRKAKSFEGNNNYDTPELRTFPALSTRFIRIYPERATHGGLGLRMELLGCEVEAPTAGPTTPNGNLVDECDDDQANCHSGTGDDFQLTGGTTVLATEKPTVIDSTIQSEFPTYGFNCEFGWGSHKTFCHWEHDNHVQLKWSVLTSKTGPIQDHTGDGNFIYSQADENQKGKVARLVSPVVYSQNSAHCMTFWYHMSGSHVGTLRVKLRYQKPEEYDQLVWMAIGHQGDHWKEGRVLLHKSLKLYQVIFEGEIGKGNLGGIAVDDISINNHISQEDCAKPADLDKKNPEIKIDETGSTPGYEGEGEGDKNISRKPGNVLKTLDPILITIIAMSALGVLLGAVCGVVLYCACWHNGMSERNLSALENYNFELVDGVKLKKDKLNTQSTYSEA
Arrestin-AP2 inh = blocks beta-arrestin peptide binding to AP2 adaptin; FITC-arrestin peptide / GST-AP2 beads, flow cytometry; AP2 beta2 appendage carries R879A mutation; inhibition, % at 10 µM; 340,000 compounds, 0.31% hits;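 active means inhibition above a set limit, near 3 SD of compounds lacking own fluorescence, cut at about 54% in these data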;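 further: plate controls were DMSO wells for no effect and 5 µM unlabelled arrestin peptide for full effect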
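System: GST-AP2 R879A bound to glutathione beads, E. coli-expressed. Also added: 50 nM FITC-arrestin peptide. Schedule: compound with beads 12 min RT, then probe 1 h RT. Signal: bead flow cytometry, FITC channel. Read-out basis: percent response.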
Hep lipid drop = hepatic lipid droplet formation modulation | inhibition, % at 6.5 µM | AML12 mouse hepatocytes, oleate lipid droplets, BODIPY imaging | 240,000 compounds, 0.4% hits | AID 1656;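 active means lipid droplet intensity inhibited by at least 50%, with more than 500 cells counted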
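Assay system: AML12 mouse liver cells | Compound: 6.5 µM single-point dosing | Schedule: Overnight exposure | Technique: Fluorescence imaging, 20x objective, two fields per well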
HGIII-sPLA2 inh = Inhibits HGIII-sPLA2 liposome hydrolysis, primary screen; Q9NZ20; QFRET BODIPY PC-A2 liposome hydrolysis, fluorescence; inhibition, % at 12.2 µM; 370,000 compounds, 0.56% hits; AID 743126;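 active means inhibition above mean plus 3 SD of compounds lying within the high and low control bounds, cut at about 19% in these data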;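 further: 0% = median of test compound wells and 100% = no enzyme DMSO wells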
PfM18AAP inh = blocks P. falciparum M18 aspartyl aminopeptidase. recombinant PfM18AAP, H-Glu-NHMec fluorogenic cleavage. inhibition, % at 7.35 µM. 290,000 compounds, 1.2% hits;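 active means inhibition above the campaign mean inhibition over all tested compounds plus 3 SD, cut at about 28% in these data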;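 further: 0% = plate median of test compound wells and 100% = 2 mM ZnCl2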
Starred values were filed as active, the others as inactive; ? = inconclusive; / = no result shown.

SMILES	m5-HT2A agonist	CendR NRP1 mod	Arrestin-AP2 inh	Hep lipid drop	HGIII-sPLA2 inh	PfM18AAP inh
Cc1cc2cc(CNC(=O)Nc3ccc(Cl)c(Cl)c3)ccc2n1C	-1.8	19.0*	-4.0	-2.6	9.1	6.2
c1ccc(-c2ccc(CN3CCN(c4ncccn4)CC3)cc2)cc1	16.1*	-2.7	32.7	/	-5.0	0.8
NS(=O)(=O)c1ccc(NC(=S)N2CCN(c3cccc(Cl)c3)CC2)cc1	11.5	-5.3	-6.8	15.4	7.4	28.8*
Cc1cccc(-c2cc(C(=O)Nc3c(C)n(C)n(-c4ccccc4)c3=O)c3ccccc3n2)c1	4.0	33.4*	-3.4	-44.2	8.3	-0.3
CC(=O)Nc1cccc(NC(=S)Nc2cccc3ccccc23)c1	1.0	30.3*	-1.5	-15.3	10.2	11.9
O=C(N/N=C/C1C(c2ccccc2)C1(Cl)Cl)c1cccc(Cl)c1 (stereo not drawn)	-6.6	24.6*	-0.9	-25.3	1.4	-3.1
COC1=CC(=O)OC(c2ccc(C(F)(F)F)cc2)C1 (stereo not drawn)	-2.5	25.6*	/	/	4.2	/
COc1ccc(C(NC(=O)C(C)(C)C)NC(=O)C(C)(C)C)cc1	1.4	20.1*	-8.1	21.9	8.2	-11.6
CSc1ccc(S(=O)(=O)N2CC(=O)Nc3ccccc32)cc1	8.7	-13.5	18.5	3.8	-2.2	3.6
COc1cccc(C(=O)Nc2ccc3c(cc2=O)[C@@H](NC(C)=O)CCc2cc(OC)c(OC)c(OC)c2-3)c1	15.7*	7.2	-8.2	-0.9	/	-4.8
Cc1cccc2c(-c3ccccc3)cc(=O)[nH]c12	-2.7	-14.8	6.7	-3.8	2.2	5.5
COc1cccc(/C(O)=C2/C(=O)C(=O)N(CCN(C)C)C2c2ccc(Br)cc2)c1 (stereo not drawn)	3.2	20.3*	-2.2	/	5.2	-1.9
CC(=O)Nc1cccc(NC(=O)Nc2cccc(Cl)c2C)c1	2.0	-4.2	25.0	15.4	-0.8	-0.5
Nc1cc2c3c(cccc3c1)C(=O)N(CCN1CCCC1)C2=O	0.0	31.6*	-5.8	?	-2.9	23.4
CCCCN1CCN(C2=NC(=O)N(c3ccc(Br)cc3)C(=O)C2)CC1	/	/	/	/	10.5	/
CCOC(=O)C(=NC1CCS(=O)(=O)C1)NNc1ccc(Br)cc1 (stereo not drawn)	0.5	8.0	21.9	4.4	13.8	8.6
CC(=O)N1CC(C)Sc2ccc(S(=O)(=O)NC3CCCCC3C)cc21 (stereo not drawn)	-1.3	20.7*	-4.9	-3.3	-5.8	2.3
O=C(CCn1cccn1)Nc1ccc2c(c1)OCCO2	0.6	-0.9	-8.5	-1.0	-3.5	2.5
O=C(NCc1ccc2c(c1)OCO2)C(=O)NCC1OCCCN1S(=O)(=O)c1ccccc1 (stereo not drawn)	-2.6	-10.0	/	/	-15.6	/
COc1ccc(C2CC(=O)Oc3cc(OC)ccc32)cc1 (stereo not drawn)	1.0	-1.5	17.3	/	1.4	/
CNC(=S)Nc1ccc(N2CCCC2)c(S(=O)(=O)Nc2ccc(OC)cc2)c1	-3.4	41.5*	-4.2	/	14.5	/
O=[N+]([O-])c1ccc(N/N=C\c2cccn2-c2ccccc2)nc1	-8.6	-51.1	14.9	/	8.9	47.2*
CC(=O)Nc1nnc(CCN2CCCCC2)s1	4.0	-4.8	-6.7	/	4.6	-0.4
CCCCOCCCNC(=O)C[C@@H]1C[C@@]2(C(=O)OC)CC(C)(C)CC=C2N(CCc2ccc(OC)c(OC)c2)C1=O	10.1	-9.1	/	/	-9.0	/
Cc1ccc(S(=O)(=O)N2CCCCC2)cc1NC(=O)c1ccc(Br)o1	-0.9	14.7	17.8	/	-10.2	/
SMILES	m5-HT2A agonist	CendR NRP1 mod	Arrestin-AP2 inh	Hep lipid drop	HGIII-sPLA2 inh	PfM18AAP inh
Cc1cccc2c(N)c3c(nc12)N(C)CC3	-1.1	-4.8	3.8	-16.2	2.5	31.3*
CCOC(=O)NC1(NCc2ccccc2)Oc2ccccc2O1	3.3	-0.2	9.1	13.8	-0.8	54.2*
Cc1ccc(S(=O)(=O)N2CCOCC2)cc1NC(=O)CNCc1ccc(Cl)cc1Cl	-0.6	10.6	-11.2	/	-5.1	/
COc1cccc(-c2cnc(C(O)c3ccc(Cl)c(F)c3)[nH]2)c1 (stereo not drawn)	3.6	-8.0	/	/	-1.2	/
COc1cccc(-c2cc(=O)[nH][nH]2)c1	0.3	8.0	0.1	-1.5	-9.8	9.1
CCOc1cc(C(c2c(O)nc(SC)[nH]c2=O)c2c(O)nc(SC)[nH]c2=O)ccc1O	6.0	30.5*	-0.7	/	-7.7	/
O=C(N/N=C/c1ccncc1)c1cc2ccccc2cc1O	-9.2	0.7	-6.1	-4.4	-6.7	20.2
Cc1nnsc1C(=O)NNc1ccc(C(C)(C)C)cc1	2.4	2.0	0.7	1.6	2.2	28.6*
Cc1cc(N2CCNC[C@H]2C)ccc1N1C[C@@H](C)O[C@@H](C)C1	/	/	/	/	-2.1	/
COc1ccccc1N1CCN(C2CCCN(C(=O)Cn3cccn3)C2)CC1 (stereo not drawn)	-1.8	24.0*	-7.4	1.1	2.0	-12.0
O=C(CN1CCN(Cc2ccccc2)CC1)NCCNc1ccc([N+](=O)[O-])cn1	-1.6	8.8	-4.9	-24.9	-1.0	0.8
CC/C(=N/N=C(/CC)c1ccc(O)cc1)c1ccc(O)cc1	-3.8	-4.0	25.3	/	-0.7	/
Cc1ccc(NC(=O)C2CC3CCC2C3)cc1 (stereo not drawn)	/	/	/	/	13.3	/
CCN(C(=O)COC(=O)CNC(=O)c1ccc(F)cc1)C1CCS(=O)(=O)C1 (stereo not drawn)	-2.1	28.0*	-0.5	6.6	-1.1	-10.3
O=C(Nc1nc2ncccn2c1-c1ccc(F)c(F)c1)c1ccc(F)cc1	/	/	/	/	0.0	/
O=C(CNC(=S)N(CCCN1CCOCC1)Cc1cccs1)NCc1ccccc1	-4.5	34.1*	-31.4	-1.8	7.0	-0.2
O=C1c2oc3ccccc3c(=O)c2C(c2cccnc2)N1CCCN1CCOCC1 (stereo not drawn)	2.2	36.1*	-2.2	/	-0.3	-4.5
CC(C)COC(=O)N(C)C[C@@H]1OCc2cnnn2CCCC(=O)N([C@@H](C)CO)C[C@H]1C	-6.7	2.1	/	/	4.1	/
CCOC(=O)C1CCN(C(=O)c2ccc(S(=O)(=O)Nc3ccccc3OC)cc2)CC1	9.6	-1.6	-6.8	/	-11.4	/
Cc1ccc(S(=O)(=O)N2CCCC2C(=O)N2CCN(c3ccccc3)CC2)cc1C (stereo not drawn)	/	/	/	/	-4.1	/
COC(=O)[C@]12C[C@H](CC(=O)N3CCC(c4ccccc4)CC3)C(=O)N(Cc3ccc(Cl)cc3Cl)C1=C[C@H](COCc1ccccc1)O[C@@H]2C	/	/	/	/	3.9	/
CCOC(=O)[C@]12CCC=C1N(Cc1ccccc1)C(=O)[C@H](CC(=O)NCCC(C)C)C2	9.9	12.3	/	/	9.0	/
Cc1[nH]n(-c2ccccc2)c(=O)c1C(C[N+](=O)[O-])c1ccc(F)cc1 (stereo not drawn)	-2.4	1.0	-0.2	-21.4	-3.6	29.7*
